In ChEMBL document CHEMBL1152610, “3- and 6-Substituted 2-amino-4,5,6,7-tetrahydrothieno[2,3-c]pyridines as A1 adenosine receptor allosteric modulators and antagonists” (Bioorg Med Chem, 2009):
Activity calls are given as the source filed them. No cut-off for these calls is given here.

What was measured:
[1] = target: T1, Adenosine receptor A1 (Homo sapiens, UniProt P30542); assay: Allosteric modulatory activity at human adenosine A1 receptor expressed in CHOk1 cells assessed as drug level causing half maximal allosteric effect on [125I]-ABA dissociation from receptor-G protein ternary complex by dissociation kinetic binding assay; assay type: cell-based
T1 sequence (P30542 whole entry): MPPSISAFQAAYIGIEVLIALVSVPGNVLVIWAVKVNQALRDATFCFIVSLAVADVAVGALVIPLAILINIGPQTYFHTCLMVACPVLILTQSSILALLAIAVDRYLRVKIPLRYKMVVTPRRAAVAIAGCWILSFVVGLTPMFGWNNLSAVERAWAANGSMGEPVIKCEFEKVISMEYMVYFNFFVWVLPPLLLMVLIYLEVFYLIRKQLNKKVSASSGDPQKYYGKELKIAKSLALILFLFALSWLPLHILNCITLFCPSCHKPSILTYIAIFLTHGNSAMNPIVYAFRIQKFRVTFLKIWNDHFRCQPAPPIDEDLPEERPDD

[2] = target: T2, Adenosine receptor A1 (Homo sapiens) (UniProt P30542); assay: Allosteric modulatory activity at human adenosine A1 receptor expressed in CHOk1 cells assessed as [125I]-ABA-receptor-G protein ternary complex remaining after 10 mins of radioligand dissociation at 50 uM by dissociation kinetic binding assay; assay type: cell-based
T2 sequence (whole entry): T1 sequence (P30542 whole entry)
How it was run: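 Membranes (10 μg) from CHO-K1 cells stably expressing human A1AR were equilibrated for 90 min at room temperature with 0.5 nM [125I]-ABA in 10 mM HEPES pH 7.2, 0.5 mM MgCl2 and 1 U/mL adenosine deaminase. Modulator (0.1–50 μM final) was added for 30 min. Dissociation was started with 100 μM orthosteric antagonist plus 25 μM GTPγS for 10 min, then samples were filtered and counted. K-score is the % specific binding remaining; EC50 comes from a variable-slope sigmoidal fit.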

[3] = target: T2, Adenosine receptor A1 (Homo sapiens); assay: Agonist activity at human adenosine A1 receptor expressed in CHOk1 cells assessed as potentiation of R-PIA-induced ERK1/2 phosphorylation at 10 uM; assay type: functional, cell-based
How it was run: (§1)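 FlpIn-CHO cells stably expressing human A1AR were seeded at 50,000/well and kept in serum-free DMEM/20 mM HEPES for at least 4 h. They were pretreated for 30 min with 1 U/mL adenosine deaminase, then for 30 min at 37 °C with compound at 3 or 10 μM.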

[4] = target: T2, Adenosine receptor A1 (Homo sapiens); assay: Agonist activity at human adenosine A1 receptor expressed in CHOk1 cells assessed as induction of ERK1/2 phosphorylation at 10 uM relative to R-PIA; assay type: functional, cell-based; how it was run: as §1
[5] = target: T2, Adenosine receptor A1 (Homo sapiens); assay: Agonist activity at human adenosine A1 receptor expressed in CHOk1 cells assessed as potentiation of R-PIA-induced ERK1/2 phosphorylation at 3 uM; assay type: functional, cell-based; how it was run: as §1
[6] = target: T1, Adenosine receptor A1; assay: Antagonist activity at human adenosine A1 receptor expressed in CHOk1 cells assessed as inhibition of R-PIA-induced ERK1/2 phosphorylation; assay type: functional, cell-based; details: read-out: pA2 (converted)
How it was run: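 Human A1AR FlpIn-CHO cells were serum-starved and pretreated for 30 min with 1 U/mL adenosine deaminase. Modulator (0.3, 1, 3, 10 or 30 μM) or none was then added for 30 min at 37 °C. Full R-PIA concentration–response curves followed, with 5 min stimulation. ERK1/2 phosphorylation was measured by AlphaScreen SureFire and normalized to the 6 min 3% FBS response.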

| Compound | EC50 [1] [µM] | Activity [2] [%] | Activity [3] | Activity [4] | Activity [5] | Kb [6] [µM] |
| --- | --- | --- | --- | --- | --- | --- |
| CN1CCc2c(sc(N)c2C(=O)NCc2cccc(Cl)c2)C1 | 13.2 | 88 | inactive | inactive | inactive |  |
| Nc1sc2c(c1C(=O)c1ccc(Cl)cc1)CCN(Cc1ccccc1)C2 | > 20 | 32.6 | Active |  | Active |  |
| Nc1sc2c(c1C(=O)NCc1ccccc1)CCN(Cc1ccccc1)C2 | 13.1 | 37.6 | inactive | inactive | inactive |  |
| NC(=O)c1c(N)sc2c1CCN(Cc1ccccc1)C2 | > 20 | 19.1 | inactive | inactive | inactive |  |
| Nc1sc2c(c1C(=O)NCc1cccc(C(F)(F)F)c1)CCN(Cc1ccccc1)C2 | 15.5 | 46.9 | inactive | inactive | inactive |  |
| CCOC(=O)c1c(N)sc2c1CCN(C(=O)[C@H](CSC(c1ccccc1)(c1ccccc1)c1ccccc1)NC(=O)OC(C)(C)C)C2 | 7.9 | 93.2 | inactive | inactive | inactive |  |
| N#Cc1c(N)sc2c1CCN(Cc1ccccc1)C2 | 15.2 | 52 | inactive | inactive | inactive |  |
| CCOC(=O)c1c(N)sc2c1CCN(C)C2 | > 20 | 14.9 | inactive | inactive | inactive |  |
| CC(C)(C)OC(=O)N1CCc2c(sc(N)c2C(=O)O)C1 | 12.1 | 66.1 | inactive | inactive | inactive |  |
| CN1CCc2c(sc(N)c2C(=O)NN)C1 | 4.4 | 85.7 | inactive | inactive | inactive |  |
| CN1CCc2c(sc(N)c2C(=O)NCc2ccccc2)C1 | 12 | 87.2 | inactive | inactive | inactive |  |
| CC(C)(C)OC(=O)N1CCc2c(sc(N)c2C#N)C1 | > 20 | 22.9 | inactive | inactive | inactive |  |
| CN1CCc2c(sc(N)c2C#N)C1 | > 20 | 14.8 | inactive | inactive | inactive |  |
| NNC(=O)c1c(N)sc2c1CCN(Cc1ccccc1)C2 | 8.9 | 82.9 | inactive | inactive | inactive |  |
| CN1CCc2c(sc(N)c2C(=O)O)C1 | 11.6 | 77.1 | inactive | inactive | inactive |  |
| CN1CCc2c(sc(N)c2C(=O)NNc2ccccc2)C1 | 11.5 | 83.1 | inactive | inactive | inactive |  |
| CN1CCc2c(sc(N)c2C(N)=O)C1 | > 20 | 19.8 | inactive | inactive | inactive |  |
| CCOC(=O)c1c(N)sc2c1CCN(C(=O)[C@H](Cc1ccccc1)NC(=O)OC(C)(C)C)C2 | 7.2 | 82.5 | inactive | inactive | inactive | 0.372 |
| CCOC(=O)c1c(N)sc2c1CCN(C(=O)OC(C)(C)C)C2 | 13.2 | 32.8 | inactive | inactive | inactive | 0.832 |
| Nc1sc2c(c1C(=O)O)CCN(Cc1ccccc1)C2 | 8 | 68.3 | inactive | inactive | inactive |  |
| CCOC(=O)c1c(N)sc2c1CCNC2 | 11.7 | 58.5 | inactive | inactive | inactive |  |
| Nc1sc2c(c1C(=O)NCc1cccc(Cl)c1)CCN(Cc1ccccc1)C2 | > 20 | 36 | inactive | inactive | inactive |  |
| Nc1sc2c(c1C(=O)NNc1ccccc1)CCN(Cc1ccccc1)C2 | 7.8 | 55.4 | inactive | inactive | inactive |  |
| CCOC(=O)c1c(N)sc2c1CCN(Cc1ccccc1)C2 [TINORIDINE] | 10.3 | 44.9 | inactive | inactive | inactive |  |
| CCOC(=O)c1c(N)sc2c1CCN(C(=O)[C@@H](Cc1ccc(Cl)cc1)N(C)C(=O)OC(C)(C)C)C2 | 9.1 | 92.9 | inactive | inactive | inactive | 1.82 |
